The text below walks through data of ChEMBL document CHEMBL4414552, “Homotrimerization Approach in the Design of Thrombospondin-1 Mimetic Peptides with Improved Potency in Triggering Regulated Cell Death of Cancer Cells” (J Med Chem, 2019).

The Kd is the concentration at which binding is half-saturated.

The source made the active and inactive calls. The rule behind the calls is not given here. Square brackets hold non-standard residues; d marks the D form. Peptide text beside a SMILES is read from it. NMeR = CN[C@@H](CCCNC(=N)N)C(=O)O

For experiment [1], the system named is MEC1. Description: Cytotoxicity against human MEC1 cells assessed as induction of cell death at 200 uM after 6 hrs by annexin V/propidium iodide staining based flow cytometric analysis relative to control. Type of experiment: functional. In general terms: In flow cytometry, cells or beads pass a laser one at a time.
For experiment [2], the target named is T1, Leukocyte surface antigen CD47 (Homo sapiens, UniProt Q08722). Nature of the experiment: Binding affinity to CD47 in biotinylated human MEC1 cell membranes by biolayer interferometry. The gist of the method:
(§1)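 Biotinylated membrane preparations from MEC-1 cells were loaded onto SuperStreptavidin biosensors. Binding was measured by bilayer interferometry (Octet RED96) in PBS with 0.2% BSA and 1% DMSO at 30 °C. Affinities are given as apparent Kd estimates.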

The target of experiment [3] is T1, Leukocyte surface antigen CD47. Nature of the experiment: Binding affinity to CD47 in biotinylated human MEC1 cell membranes at 300 uM by biolayer interferometry. Put shortly: as §1
On the technique in general: BLI is a label-free optical method that tracks binding on a fibre tip over time.

Experiment [4] deals with MEC1. Description: Cytotoxicity against human MEC1 cells assessed as induction of cell death at 300 uM after 6 hrs by annexin V/propidium iodide staining based flow cytometric analysis relative to control. Format: functional.
For experiment [5], the system named is MEC1. Nature of the experiment: Induction of cell death in human MEC1 cells at 50 uM in presence of IP3R inhibitor 2-APB administered 1 hr post 2-APB treatment in serum-free medium by annexin V-APC/propidium iodide staining based flow cytometric analysis. Type of experiment: functional. The gist of the method:
(§2)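 Peptide was then added at 5 or 50 μM in serum-free medium for 2 h. Cell death was read by Ann-V/PI flow cytometry and normalized to each peptide's control to give an index. Mean ± SD of at least two experiments.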

Experiment [6] has as its system MEC1. Nature of the experiment: Induction of cell aggregation in human MEC1 at 200 uM after 2 hrs by microcopic method. Type of experiment: functional, cell-based. Put shortly:
(§3)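 MEC-1 CLL cells kept in Advanced RPMI 1640 with 10% FCS, 2 mM L-glutamine and penicillin–streptomycin. Cells were treated with peptide in complete medium for 2 h, then examined by light microscopy at 20X for morphology and cell aggregation.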

Experiment [7] deals with A549. Nature of the experiment: Induction of cell death in human A549 cells at 100 uM administered 30 mins post Q-VD-OPh treatment in serum-free medium by propidium iodide staining based flow cytometric analysis. Type of experiment: functional.
The subject of experiment [8] is A549. Nature of the experiment: Induction of cell death in human A549 cells at 100 uM in presence of ryanodine inhibitor dantrolene administered 1 hr post dantrolene treatment in serum-free medium by annexin V-APC/propidium iodide staining based flow cytometric analysis. Format: functional. Put shortly: (§4)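 Peptide was then added at 10 or 100 μM in serum-free medium for 6 h. Cell death was read by Ann-V/PI flow cytometry and trypan blue counting. A cell death index was obtained by normalizing to each peptide's control. Mean ± SD of two experiments.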

The test system of experiment [9] is MEC1. Nature of the experiment: Cytotoxicity against human MEC1 cells assessed as induction of cell death after 2 hrs by annexin V/propidium iodide staining based flow cytometric analysis. Type of experiment: functional. As to conditions: MEC1, 2 h, read-out: LC50 (the source's name). The gist of the method:
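MEC-1 CLL cells (TP53-dysfunctional) maintained in Advanced RPMI 1640 with 10% fetal calf serum, 2 mM L-glutamine and penicillin–streptomycin. Peptide treatment for 2 h in complete medium. Ann-V-APC (0.1 μg/mL) and PI (0.5 μg/mL) staining, read by flow cytometry. Cell death taken as the sum of AnnV+/PI- and AnnV+/PI+ events. Mean ± SD of at least three independent experiments.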

Experiment [10] concerns A549. Nature of the experiment: Induction of cell death in human A549 cells at 100 uM in presence of ryanodine inhibitor dantrolene/PLCgamma1 inhibitor U73122/IP3R inhibitor 2-APB by annexin V-APC/propidium iodide staining based flow cytometric analysis. Format: functional. Put shortly: as §4
For experiment [11], the system named is MEC1. Nature of the experiment: Induction of cell death in human MEC1 cells at 50 uM in presence of PLCgamma1 inhibitor U73122 administered 1 hr post U73122 treatment in serum-free medium by annexin V-APC/propidium iodide staining based flow cytometric analysis. Type of experiment: functional. Put shortly:
as §2

In experiment [12] the test system is MEC1. Description: Induction of cell death in human MEC1 cells at 50 uM in presence of extracellular calcium chelator BAPTA administered 30 mins post BAPTA treatment in serum-free medium by Annexin V-APC/propidium iodide staining based flow cytometric analysis. Type of experiment: functional.
The test system of experiment [13] is A549. Description: Induction of cell death in human A549 cells at 100 uM in presence of PLCgamma1 inhibitor U73122 administered 1 hr post U73122 treatment in serum-free medium by annexin V-APC/propidium iodide staining based flow cytometric analysis. Format: functional. The gist of the method: as §4
In experiment [14] the test system is MEC1. Description: Induction of cell death in human MEC1 cells at 50 uM in presence of ryanodine inhibitor dantrolene administered 1 hr post dantrolene treatment in serum-free medium by annexin V-APC/propidium iodide staining based flow cytometric analysis. Format: functional. Put shortly: as §2
Experiment [15] has as its system MEC1. Description: Induction of cell death in human MEC1 cells at 50 uM in presence of caspase inhibitor Q-VD-OPH administered 30 mins post Q-VD-OPH treatment in serum-free medium by Annexin V-APC/propidium iodide staining based flow cytometric analysis. Format: functional.
Experiment [16] has as its target T1, Leukocyte surface antigen CD47. Nature of the experiment: Agonist activity at CD47 in human MEC1 cells assessed as activation of PLCgamma1-induced calcium-mediated caspase-independent cell death at 200 uM after 2 hrs by microscopic method. Format: cell-based. The gist of the method:
as §3

The subject of experiment [17] is A549. Description: Disruption of membrane integrity in human A549 cells assessed as increase in adenylate kinase release at 200 uM by ToxiLight bioassay. Type of experiment: functional, cell-based.
The subject of experiment [18] is A549. Description: Cytotoxicity against human A549 cells assessed as induction of cell death after 6 hrs by annexin V-APC/propidium iodide staining based flow cytometric analysis. Type of experiment: functional. As to conditions: A549, 6 h, read-out: LC50 (the source's name). Put shortly: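 A549 cells kept in Advanced RPMI 1640 with 10% fetal calf serum, 2 mM L-glutamine and penicillin–streptomycin. Peptides at the indicated concentrations in this complete medium for 6 h. Cells stained with Ann-V-APC (0.1 μg/mL) and PI (0.5 μg/mL), then read by flow cytometry. Values are means ± SD of two independent experiments.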

Experiment [19] concerns A549. Description: Induction of cell death in human A549 cells at 100 uM in presence of IP3R inhibitor 2-APB administered 1 hr post 2-APB treatment in serum-free medium by annexin V-APC/propidium iodide staining based flow cytometric analysis. Format: functional. Put shortly:
as §4

Experiment [20] has as its system MEC1. Nature of the experiment: Induction of cell death in human MEC1 cells at 50 uM in presence of ryanodine inhibitor dantrolene/PLCgamma1 inhibitor U73122/IP3R inhibitor 2-APB by annexin V-APC/propidium iodide staining based flow cytometric analysis. Type of experiment: functional. The gist of the method: as §2
In experiment [21] the test system is A549. Description: Induction of cell death in human A549 cells assessed as reduction in cell index at 200 uM measured every minute for first 2 hrs followed by every hour for 24 hrs by RTCA analysis. Format: functional, cell-based.
The test system of experiment [22] is A549. Nature of the experiment: Induction of cell death in human A549 cells at 100 uM in presence of extracellular calcium chelator BAPTA administered 30 mins post BAPTA treatment in serum-free medium by annexin V-APC/propidium iodide staining based flow cytometric analysis. Format: functional.

T1 sequence (Q08722 whole entry): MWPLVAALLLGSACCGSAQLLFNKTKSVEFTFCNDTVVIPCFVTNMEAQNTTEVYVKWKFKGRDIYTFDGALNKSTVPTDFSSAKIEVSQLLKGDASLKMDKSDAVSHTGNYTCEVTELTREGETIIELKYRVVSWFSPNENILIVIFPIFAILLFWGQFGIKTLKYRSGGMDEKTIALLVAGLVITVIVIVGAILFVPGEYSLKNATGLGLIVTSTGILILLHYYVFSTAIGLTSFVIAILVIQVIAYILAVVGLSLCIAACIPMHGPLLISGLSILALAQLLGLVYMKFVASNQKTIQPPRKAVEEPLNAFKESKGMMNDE

As to `CSCC[C@H](NC(=O)[C@@H](NC(=O)[C@H](C(C)C)N(C)C(=O)[C@H](Cc1ccc(O)cc1)NC(=O)[C@H](Cc1ccccc1)NC(=O)[C@H](CCCNC(=N)N)NC(=O)[C@H](N)CCCCN)C(C)C)C(=O)N[C@@H](Cc1c[nH]c2ccccc12)C(=O)N[C@@H](CCCCN)C(=O)N[C@H](CCCCN)C(=O)O`, the Activity in the experiment with MEC1 [1] is given as 11%. This compound also had a Kd in experiment [2] of 36 µM.
In the same order, the values of `CC[C@H](C)[C@H](NC(=O)[C@@H](NC(=O)[C@@H](NC(=O)[C@H](Cc1ccc(O)cc1)NC(=O)[C@H](Cc1ccccc1)NC(=O)[C@H](CCCNC(=N)N)N(C)C(=O)[C@H](N)CCCCN)C(C)C)C(C)C)C(=O)N[C@@H](Cc1c[nH]c2ccccc12)C(=O)N[C@@H](CCCCN)C(=O)N[C@H](CCCCN)C(=O)O` are 25% and 17 µM.
With `CC(C)[C@H](NC(=O)[C@H](Cc1ccc(O)cc1)NC(=O)[C@H](Cc1ccccc1)NC(=O)[C@H](CCCNC(=N)N)N(C)C(=O)[C@H](N)CCCCN)C(=O)N[C@H](C(=O)N[C@H](C(=O)N[C@@H](Cc1c[nH]c2ccccc12)C(=O)N[C@@H](CCCCN)C(=O)N[C@H](CCCCN)C(=O)O)C(C)C)C(C)C`, the Activity in the experiment on MEC1 [1] stood at 23%. In experiment [2], this compound displayed a Kd of 9.5 µM.
With H-KWVKYRVMFK-OH, the outcome (with MEC1 [1]; in experiment [2]; in [3]; in the experiment on MEC1 [4]) was inactive.
Consider `CSCC[C@H](NC(=O)[C@@H](NC(=O)[C@@H](NC(=O)[C@H](Cc1ccc(O)cc1)NC(=O)[C@H](Cc1ccccc1)NC(=O)[C@H](CCCNC(=N)N)NC(=O)[C@H](N)CCCCN)C(C)C)C(C)C)C(=O)N[C@@H](Cc1c[nH]c2ccccc12)C(=O)N[C@@H](CCCCN)C(=O)N[C@H](CCCCN)C(=O)O`, for which the Activity in the experiment with MEC1 [1] came out at 67%. Besides, the outcome in the experiment with MEC1 [5], with MEC1 [6], in the experiment on A549 [7], in the experiment on A549 [8], in the experiment with A549 [10] and in the experiment with MEC1 [11] was inactive. Moreover, the result in the experiment with MEC1 [12], in the experiment with A549 [13], in the experiment on MEC1 [14], with MEC1 [15], with A549 [19] and with MEC1 [20] was inactive. In the experiment with A549 [22], the outcome was inactive. Besides, the CC50 in the experiment with MEC1 [9] and in the experiment on A549 [18] was 200 µM throughout. In addition, the result (in [16]; with A549 [17]; in the experiment on A549 [21]) was Active.
`CCCC[C@H](NC(=O)[C@@H](NC(=O)[C@@H](NC(=O)[C@H](Cc1ccc(O)cc1)NC(=O)[C@H](Cc1ccccc1)NC(=O)[C@H](CCCNC(=N)N)N(C)C(C)=O)C(C)C)C(C)C)C(=O)N[C@@H](Cc1c[nH]c2ccccc12)C(=O)N[C@@H](CCCCN)C(N)=O`: in the experiment with MEC1 [1], the Activity was determined as 51%. In [2], this compound had a Kd of 20 µM.
In the same order, the values of `CSCC[C@H](NC(=O)[C@@H](NC(=O)[C@@H](NC(=O)[C@H](Cc1ccc(O)cc1)NC(=O)[C@H](Cc1ccccc1)NC(=O)[C@H](CCCNC(=N)N)NC(=O)[C@H](N)CCCCN)C(C)C)C(C)C)C(=O)N[C@@H](Cc1c[nH]c2ccccc12)C(=O)N(C)[C@@H](CCCCN)C(=O)N[C@H](CCCCN)C(=O)O` are 20% and 48 µM.
For the compound `CSCC[C@@H](C(=O)N[C@@H](Cc1c[nH]c2ccccc12)C(=O)N[C@@H](CCCCN)C(=O)N[C@H](CCCCN)C(=O)O)N(C)C(=O)[C@@H](NC(=O)[C@@H](NC(=O)[C@H](Cc1ccc(O)cc1)NC(=O)[C@H](Cc1ccccc1)NC(=O)[C@H](CCCNC(=N)N)NC(=O)[C@H](N)CCCCN)C(C)C)C(C)C`, the Activity in the experiment with MEC1 [1] came out at 11%.
Turning to `CC(C)C[C@H](NC(=O)[C@@H](NC(=O)[C@@H](NC(=O)[C@H](Cc1ccc(O)cc1)NC(=O)[C@H](Cc1ccccc1)NC(=O)[C@H](CCCNC(=N)N)N(C)C(=O)[C@H](N)CCCCN)C(C)C)C(C)C)C(=O)N[C@@H](Cc1c[nH]c2ccccc12)C(=O)N[C@@H](CCCCN)C(=O)N[C@H](CCCCN)C(=O)O` (H-[dK][NMeR]FYVVLWK[dK]-OH), the Activity in the experiment on MEC1 [1] was found to be 26%. Also, the affinity in [2], expressed as Kd, was 15 µM.
In the same order, the values of `CSCC[C@H](NC(=O)[C@@H](NC(=O)[C@@H](NC(=O)[C@H](Cc1ccc(O)cc1)NC(=O)[C@H](Cc1ccccc1)NC(=O)[C@H](CCCNC(=N)N)N(C)C(=O)[C@H](N)CCCCN)C(C)C)C(C)C)C(=O)N[C@@H](Cc1c[nH]c2ccccc12)C(=O)N(C)[C@@H](CCCCN)C(=O)N[C@H](CCCCN)C(=O)O` are 19% and 38 µM.
In the same order, the values of `CC(C)[C@H](NC(=O)[C@H](Cc1ccc(O)cc1)NC(=O)[C@H](Cc1ccccc1)NC(=O)[C@H](CCCNC(=N)N)N(C)C(=O)[C@H](N)CCCCN)C(=O)N[C@H](C(=O)N[C@@H](Cc1ccc(O)cc1)C(=O)N[C@@H](Cc1c[nH]c2ccccc12)C(=O)N[C@@H](CCCCN)C(=O)N[C@H](CCCCN)C(=O)O)C(C)C` are 19% and 13 µM.
Consider `CSCC[C@H](NC(=O)[C@@H](NC(=O)[C@@H](NC(=O)[C@H](Cc1ccc(O)cc1)NC(=O)[C@H](Cc1ccccc1)NC(=O)[C@H](CCCNC(=N)N)N(C)C(=O)[C@H](N)CCCCN)C(C)C)C(C)C)C(=O)N[C@@H](Cc1c[nH]c2ccccc12)C(=O)N[C@@H](CCCCN)C(=O)N[C@H](CCCCN)C(=O)O`, for which the Activity in the experiment on MEC1 [1] is reported as 54%. Further, binding in experiment [2] was characterised by a dissociation constant (Kd) of 21 µM.
